In the library only some 3.7% were active in any assay of this set; here they are far more common.
ERAP1 HTS inh: inhibitors of human ERAP1 aminopeptidase. Q9NZ08. recombinant ERAP1, Leu-AMC fluorescence, 60 min. inhibition, % at 10.7 µM. actives 0.15% (n = 340,000);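 active means mean replicate inhibition of at least 30%, or all replicates individually reaching that 30% level; inactive means mean below 30% and not every replicate reaching it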;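 further: 0% = neutral control wells and 100% = L-leucinethiol positive control wells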
DENV2 CPE: inhibitors of DENV2 cytopathic effect | actives 1.7% (n = 350,000) | DENV2-infected cells, cytopathic effect rescue, plate reader | CPE inhibition, % at 9.99 µM; in the data active means CPE inhibition above about 20%, passing the limit was not always enough; inconclusive means no clear call, values can overlap the other calls; tested in BHK-21 cells;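 further: 0% = median of neutral control wells and 100% = median of positive control wells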
FGF22 binding: FGF22 (human) thermal shift binding | recombinant FGF22 thermal shift, SYPRO orange fluorescence; percent of sucrose octasulfate shift, DMSO zero | actives 1.5% (n = 340,000) | Q9HCT0 | activity (Tm shift, normalised), % at 9.99 µM;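 active means mean Tm shift, scaled 0 neutral to 100 positive control, at about 1.3% or above, every replicate too, limit read from the data; inconclusive means no clear call, values can overlap the other calls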
Target sequence (Q9HCT0 whole entry, looked up): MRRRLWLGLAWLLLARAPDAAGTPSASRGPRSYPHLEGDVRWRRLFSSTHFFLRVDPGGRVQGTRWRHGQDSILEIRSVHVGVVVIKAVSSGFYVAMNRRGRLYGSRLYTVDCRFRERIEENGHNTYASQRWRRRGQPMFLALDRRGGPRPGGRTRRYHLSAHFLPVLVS
E-selectin induc: E-selectin induction on HUVECs | AID 686992 | activation, % at 7.58 µM | actives 0.37% (n = 260,000) | HUVEC E-selectin immunofluorescence imaging; normalized: neutral wells 0, TNF-alpha wells 100 | P16581;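 active means mean E-selectin-positive cell signal at least 10% of the positive control, reached in at least 60% of replicates, without over 20% cell loss; inconclusive means no rule given, readout overlaps actives, possibly toxicity-flagged; inactive means the rest, including those meeting only one limit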
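Test system: HUVEC | Signal: Immunofluorescence imaging | Read-out: Percent E-selectin-positive cells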
F508del corr: CFTR F508del correction in bronchial cells; CFBE cells, YFP halide quenching; stimulated with forskolin plus potentiator P3; % fluorescence drop versus neutral controls; activity (quench increase), % at 7.58 µM; actives 0.36% (n = 350,000); AID 720511;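 active means mean added fluorescence quench of at least 8% versus neutral control, with both replicates also reaching 8%; inconclusive means only one of the mean or replicate conditions met; inactive means mean below 8% and not both replicates reaching 8%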;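 further: cells transiently co-express mutant CFTR-F508del with the halide-sensitive YFP; corrector assay measuring rescue of mutant channel to the surface after 24 h compound exposure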
* hit, by the source's call; ? = inconclusive; . = not tested or not shown.

SMILES | ERAP1 HTS inh | DENV2 CPE | FGF22 binding | E-selectin induc | F508del corr
COc1ccc(S(=O)(=O)N2CCN(C(=S)NC3CCCCC3)CC2)cc1 | -1 | 1 | 43* | 0 | -1
Cc1noc(C)c1NC(=O)Nc1cccc2c1O[C@H](CN(C)Cc1ccc(C(F)(F)F)cc1)[C@@H](C)CN([C@@H](C)CO)C2=O | -3 | 8 | 0 | -9 | -6
CO[C@H]1CN(C)C(=O)c2cc(NC(=O)C3CCC3)ccc2OC[C@H](C)N(C)C[C@@H]1C | . | 73* | 0 | 0 | -5
O=C(CCS(=O)(=O)c1ccccc1)Nc1ccc(S(=O)(=O)Nc2nccs2)cc1 | 2 | -2 | 43* | 0 | 5
Cc1ccc(CNC(=O)C2CCCN(c3nc(C)cc(C)n3)C2)cc1 (configuration not stated) | 3 | -1 | 43* | -1 | -1
CCCN1C[C@H](C)[C@@H](OC)CN(C)C(=O)c2cc(NC(=O)Nc3ccccc3F)ccc2OC[C@H]1C | . | 29* | 0 | 0 | 1
CS(=O)(=O)N(CC(=O)Nc1ccccc1C(=O)N1CCCC1)c1ccc2c(c1)OCO2 | -3 | -3 | 43* | 0 | 1
CCc1nnc(NC(=O)c2oc3ccccc3c2COC(C)C)s1 | 4 | -5 | 43* | 0 | -2
CS(=O)(=O)N1CCN(c2ccc(C(=O)N3CCOCC3)cc2[N+](=O)[O-])CC1 | 1 | 5 | 0 | -3 | 1
COc1ccccc1S(=O)(=O)N[C@H]1C=C[C@H](CC(=O)NCc2cccc(F)c2)O[C@H]1CO | 1 | 28* | 0 | 0 | 2
C[C@@H]1CCCCO[C@@H](CN(C)C(=O)Nc2ccc(C(F)(F)F)cc2)[C@@H](C)CN([C@H](C)CO)C(=O)c2cc(NS(=O)(=O)c3ccccc3)ccc2O1 | -5 | 21* | 0 | 0 | -1
CN(CC(=O)NCCc1ccc(S(N)(=O)=O)cc1)S(=O)(=O)/C=C/c1ccccc1 | -2 | 2 | 0 | . | -1
CC(C)C(NC(=O)CCNC(=O)c1ccc([N+](=O)[O-])cc1)c1nc2ccccc2[nH]1 (configuration not stated) | 67* | 3 | 0 | 1 | -7
C[C@@H]1CCCCO[C@@H](CN(C)C(=O)Cc2ccccc2)[C@@H](C)CN([C@H](C)CO)C(=O)c2cc(NS(=O)(=O)c3ccc(Cl)cc3)ccc2O1 | 5 | 25* | 0 | 0 | -2
Cc1nnc(NC(=O)CSc2n[nH]c(-c3ccccc3C)n2)s1 | 1 | -1 | 0 | 0 | 1
CC=Cc1ccc2n(c1=O)C[C@@H]1[C@@H](CO)[C@H](C(=O)NC3CCCC3)N(Cc3ccncc3)[C@H]21 (mixture of isomers) | 1 | -11 | 0 | 0 | .
COc1ccc(NC(=O)N(C)C[C@@H]2Oc3ccc(NC(=O)Nc4c(C)noc4C)cc3C(=O)N([C@H](C)CO)C[C@@H]2C)cc1 | . | 6 | 0 | 0 | 0
CCOC(=O)[C@H]1[C@H]2COc3ccccc3[C@@H]2N2C(=O)c3cc(C)ccc3NC(=O)[C@@]12C | . | 5 | 0 | 0 | 1
C[C@@H]1CCCCO[C@H](CN(C)C(=O)NC2CCCCC2)[C@@H](C)CN([C@H](C)CO)C(=O)c2cc(NC(=O)Nc3ccccc3)ccc2O1 | 2 | -6 | 0 | 0 | -2
C[C@H]1CN([C@@H](C)CO)C(=O)Cc2cc(NC(=O)CCCCCC(=O)Nc3ccccc3N)ccc2O[C@H]1CN(C)C(=O)Nc1ccccc1 | 0 | -5 | 0 | -1 | -3
CC(C)c1cn(CC[C@H]2CC[C@H](NC(=O)Nc3cc(Cl)cc(Cl)c3)[C@H](CO)O2)nn1 | 0 | -6 | . | 0 | 1
Cc1cc(C)cc(NC(=S)N(Cc2ccc(Cl)cc2)Cc2ccc(C(=O)O)cc2)c1 | -6 | 10 | . | . | 3
CO[C@@H]1CN(C)C(=O)c2cc(NC(=O)c3ccc(Oc4ccccc4)cc3)ccc2OC[C@H](C)NC[C@@H]1C | -2 | 22* | 0 | 0 | -4
CCC(=O)N1CC[C@@H]2[C@H]1c1cc(-c3cccc(C#N)c3)ccc1N[C@@H]2CO | . | -3 | 0 | 0 | 1
COc1ccc(-c2cc(C(=O)Nc3ccccc3)on2)cc1 | 6 | 1 | 0 | 1 | 1
Cn1cc(CCNC(=O)CC2C(=O)NCCN2Cc2cccc(Oc3ccccc3)c2)cn1 (configuration not stated) | -4 | 2 | 44* | . | -1
